Data from ChEMBL document CHEMBL3588757, “Structure-based design, synthesis and biological testing of piperazine-linked bis-epipodophyllotoxin etoposide analogs” (Bioorg Med Chem, 2015).
Calls of active or inactive are those of the source. The calls are words filed in the database; no cut-off is given here.

Assays:
OVCAR-5 = test: Cytotoxicity against human OVCAR5 cells assessed as cell growth at 10 uM; format: functional; details: read-out: Activity
SF-268 = test: Cytotoxicity against human SF268 cells assessed as cell growth at 10 uM; format: functional; details: read-out: Activity
NCI-H226 = test: Cytotoxicity against human NCI-H226 cells assessed as cell growth at 10 uM; format: functional; details: read-out: Activity
MOLT-4 = test: Cytotoxicity against human MOLT4 cells assessed as cell growth at 10 uM; format: functional; details: read-out: Activity
RPMI-8226 = test: Cytotoxicity against human RPMI8226 cells assessed as cell growth at 10 uM; format: functional; details: read-out: Activity
K562 [1] = test: Relative resistance, ratio of IC50 for etoposide-resistant human K/VP.5 cells to IC50 for human K562 cells; format: functional
NCI-H23 = test: Cytotoxicity against human NCI-H23 cells assessed as cell growth at 10 uM; format: functional; details: read-out: Activity
HT-29 = test: Cytotoxicity against human HT-29 cells assessed as cell growth at 10 uM; format: functional; details: read-out: Activity
MDA-MB-231 = test: Cytotoxicity against human MDA-MB-231/ATCC cells assessed as cell growth at 10 uM; format: functional; details: read-out: Activity
T47D = test: Cytotoxicity against human T47D cells assessed as cell growth at 10 uM; format: functional; details: read-out: Activity
RXF 393 = test: Cytotoxicity against human RXF393 cells assessed as cell growth at 10 uM; format: functional; details: read-out: Activity
U-251 = test: Cytotoxicity against human U251 cells assessed as cell growth at 10 uM; format: functional; details: read-out: Activity
K562 [2] = test: Cytotoxicity against human K562 cells assessed as cell growth inhibition after 72 hrs by MTS assay; format: functional, cell-based; details: K562, 72 h
A498 = test: Cytotoxicity against human A498 cells assessed as cell growth at 10 uM; format: functional; details: read-out: Activity
PC-3 = test: Cytotoxicity against human PC3 cells assessed as cell growth at 10 uM; format: functional; details: read-out: Activity
NCI-H322M = test: Cytotoxicity against human NCI-H322M cells assessed as cell growth at 10 uM; format: functional; details: read-out: Activity
SW-620 = test: Cytotoxicity against human SW620 cells assessed as cell growth at 10 uM; format: functional; details: read-out: Activity
NCI-H460 = test: Cytotoxicity against human NCI-H460 cells assessed as cell growth at 10 uM; format: functional; details: read-out: Activity
CAKI-1 = test: Cytotoxicity against human Caki1 cells assessed as cell growth at 10 uM; format: functional; details: read-out: Activity
[3] = Cytotoxicity against human Hs578T cells assessed as cell growth at 10 uM; format: functional; details: Hs-578T, read-out: Activity
DU-145 = test: Cytotoxicity against human DU145 cells assessed as cell growth at 10 uM; format: functional; details: read-out: Activity
Malme-3M = test: Cytotoxicity against human MALME-3M cells assessed as cell growth at 10 uM; format: functional; details: read-out: Activity
ACHN = test: Cytotoxicity against human ACHN cells assessed as cell growth at 10 uM; format: functional; details: read-out: Activity
HOP-62 = test: Cytotoxicity against human HOP62 cells assessed as cell growth at 10 uM; format: functional; details: read-out: Activity
K562 [4] = test: Cytotoxicity against human K562 cells assessed as cell growth at 10 uM; format: functional; details: read-out: Activity
[5] = Cytotoxicity against etoposide-resistant human K/VP.5 cells assessed as cell growth inhibition after 72 hrs by MTS assay; format: functional, cell-based; details: K/VP.5, 72 h
Summary of the method: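 K/VP.5 cells are a K562-derived subline, 26-fold etoposide-resistant, with decreased topoisomerase IIα mRNA and protein. Cells were grown in suspension in αMEM with 10% fetal calf serum. Drugs were given from DMSO stocks, with final DMSO typically 0.4% or less. Read-out was MTS absorbance after 72 h. Typically nine concentrations were run in duplicate on two days. IC50 came from a four-parameter logistic fit.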

SNB-19 = test: Cytotoxicity against human SNB19 cells assessed as cell growth at 10 uM; format: functional; details: read-out: Activity
UO-31 = test: Cytotoxicity against human UO31 cells assessed as cell growth at 10 uM; format: functional; details: read-out: Activity
SK-MEL-5 = test: Cytotoxicity against human SK-MEL-5 cells assessed as cell growth at 10 uM; format: functional; details: read-out: Activity
[6] = target: DNA topoisomerase 2-alpha (Homo sapiens) (UniProt P11388); test: Inhibition of full-length human recombinant topoisomerase 2-alpha-mediated decatenation activity of kDNA by ethidium bromide based gel-assay
786-0 = test: Cytotoxicity against human 786-0 cells assessed as cell growth at 10 uM; format: functional; details: read-out: Activity
KM12 = test: Cytotoxicity against human KM12 cells assessed as cell growth at 10 uM; format: functional; details: read-out: Activity
[7] = Cytotoxicity against human NCI-ADR-RES cells assessed as cell growth at 10 uM; format: functional; details: read-out: Activity
SF-539 = test: Cytotoxicity against human SF539 cells assessed as cell growth at 10 uM; format: functional; details: read-out: Activity
SK-MEL-2 = test: Cytotoxicity against human SK-MEL-2 cells assessed as cell growth at 10 uM; format: functional; details: read-out: Activity
SK-OV-3 = test: Cytotoxicity against human SKOV3 cells assessed as cell growth at 10 uM; format: functional; details: read-out: Activity
OVCAR-8 = test: Cytotoxicity against human OVCAR8 cells assessed as cell growth at 10 uM; format: functional; details: read-out: Activity
M14 = test: Cytotoxicity against human M14 cells assessed as cell growth at 10 uM; format: functional; details: read-out: Activity
MCF7 = test: Cytotoxicity against human MCF7 cells assessed as cell growth at 10 uM; format: functional; details: read-out: Activity
OVCAR-3 = test: Cytotoxicity against human OVCAR3 cells assessed as cell growth at 10 uM; format: functional; details: read-out: Activity
A549 = test: Cytotoxicity against human A549/ATCC cells assessed as cell growth at 10 uM; format: functional; details: read-out: Activity
HCT-15 = test: Cytotoxicity against human HCT15 cells assessed as cell growth at 10 uM; format: functional; details: read-out: Activity
CCRF-CEM = test: Cytotoxicity against human CCRF-CEM cells assessed as cell growth at 10 uM; format: functional; details: read-out: Activity
MDA-MB-468 = test: Cytotoxicity against human MDA-MB-468 cells assessed as cell growth at 10 uM; format: functional; details: read-out: Activity
HOP-92 = test: Cytotoxicity against human HOP92 cells assessed as cell growth at 10 uM; format: functional; details: read-out: Activity
MDA-MB-435 = test: Cytotoxicity against human MDA-MB-435 cells assessed as cell growth at 10 uM; format: functional; details: read-out: Activity
SN12C = test: Cytotoxicity against human SN12C cells assessed as cell growth at 10 uM; format: functional; details: read-out: Activity
SR = test: Cytotoxicity against human SR cells assessed as cell growth at 10 uM; format: functional; details: read-out: Activity
BT-549 = test: Cytotoxicity against human BT549 cells assessed as cell growth at 10 uM; format: functional; details: read-out: Activity
COLO 205 = test: Cytotoxicity against human COLO205 cells assessed as cell growth at 10 uM; format: functional; details: read-out: Activity
IGROV-1 = test: Cytotoxicity against human IGROV1 cells assessed as cell growth at 10 uM; format: functional; details: read-out: Activity
HL-60(TB) = test: Cytotoxicity against human HL-60(TB) cells assessed as cell growth at 10 uM; format: functional; details: read-out: Activity
OVCAR-4 = test: Cytotoxicity against human OVCAR4 cells assessed as cell growth at 10 uM; format: functional; details: read-out: Activity
SK-MEL-28 = test: Cytotoxicity against human SK-MEL-28 cells assessed as cell growth at 10 uM; format: functional; details: read-out: Activity
UACC-257 = test: Cytotoxicity against human UACC257 cells assessed as cell growth at 10 uM; format: functional; details: read-out: Activity
SNB-75 = test: Cytotoxicity against human SNB75 cells assessed as cell growth at 10 uM; format: functional; details: read-out: Activity
TK-10 = test: Cytotoxicity against human TK10 cells assessed as cell growth at 10 uM; format: functional; details: read-out: Activity
[8] = target: DNA topoisomerase 2-alpha (Homo sapiens) (UniProt P11388); test: Inhibition of full-length human recombinant topoisomerase 2-alpha mediated relaxation and cleavage of supercoiled pBR322 plasmid DNA to linear DNA by ethidium bromide staining based gel electrophoresis assay
Summary of the method: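 Recombinant full-length human topoisomerase IIα with supercoiled pBR322 DNA at 37 °C. Components mixed on ice before drug addition. Complexes trapped with SDS; products run on ethidium bromide gels. Linear DNA identified against a HindIII-linearized marker; repeated on three days.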

SF-295 = test: Cytotoxicity against human SF295 cells assessed as cell growth at 10 uM; format: functional; details: read-out: Activity
HCT-116 = test: Cytotoxicity against human HCT116 cells assessed as cell growth at 10 uM; format: functional; details: read-out: Activity
UACC-62 = test: Cytotoxicity against human UACC62 cells assessed as cell growth at 10 uM; format: functional; details: read-out: Activity
HCC 2998 = test: Cytotoxicity against human HCC2998 cells assessed as cell growth at 10 uM; format: functional; details: read-out: Activity

DNA topoisomerase 2-alpha (Homo sapiens), sequence (P11388 whole entry): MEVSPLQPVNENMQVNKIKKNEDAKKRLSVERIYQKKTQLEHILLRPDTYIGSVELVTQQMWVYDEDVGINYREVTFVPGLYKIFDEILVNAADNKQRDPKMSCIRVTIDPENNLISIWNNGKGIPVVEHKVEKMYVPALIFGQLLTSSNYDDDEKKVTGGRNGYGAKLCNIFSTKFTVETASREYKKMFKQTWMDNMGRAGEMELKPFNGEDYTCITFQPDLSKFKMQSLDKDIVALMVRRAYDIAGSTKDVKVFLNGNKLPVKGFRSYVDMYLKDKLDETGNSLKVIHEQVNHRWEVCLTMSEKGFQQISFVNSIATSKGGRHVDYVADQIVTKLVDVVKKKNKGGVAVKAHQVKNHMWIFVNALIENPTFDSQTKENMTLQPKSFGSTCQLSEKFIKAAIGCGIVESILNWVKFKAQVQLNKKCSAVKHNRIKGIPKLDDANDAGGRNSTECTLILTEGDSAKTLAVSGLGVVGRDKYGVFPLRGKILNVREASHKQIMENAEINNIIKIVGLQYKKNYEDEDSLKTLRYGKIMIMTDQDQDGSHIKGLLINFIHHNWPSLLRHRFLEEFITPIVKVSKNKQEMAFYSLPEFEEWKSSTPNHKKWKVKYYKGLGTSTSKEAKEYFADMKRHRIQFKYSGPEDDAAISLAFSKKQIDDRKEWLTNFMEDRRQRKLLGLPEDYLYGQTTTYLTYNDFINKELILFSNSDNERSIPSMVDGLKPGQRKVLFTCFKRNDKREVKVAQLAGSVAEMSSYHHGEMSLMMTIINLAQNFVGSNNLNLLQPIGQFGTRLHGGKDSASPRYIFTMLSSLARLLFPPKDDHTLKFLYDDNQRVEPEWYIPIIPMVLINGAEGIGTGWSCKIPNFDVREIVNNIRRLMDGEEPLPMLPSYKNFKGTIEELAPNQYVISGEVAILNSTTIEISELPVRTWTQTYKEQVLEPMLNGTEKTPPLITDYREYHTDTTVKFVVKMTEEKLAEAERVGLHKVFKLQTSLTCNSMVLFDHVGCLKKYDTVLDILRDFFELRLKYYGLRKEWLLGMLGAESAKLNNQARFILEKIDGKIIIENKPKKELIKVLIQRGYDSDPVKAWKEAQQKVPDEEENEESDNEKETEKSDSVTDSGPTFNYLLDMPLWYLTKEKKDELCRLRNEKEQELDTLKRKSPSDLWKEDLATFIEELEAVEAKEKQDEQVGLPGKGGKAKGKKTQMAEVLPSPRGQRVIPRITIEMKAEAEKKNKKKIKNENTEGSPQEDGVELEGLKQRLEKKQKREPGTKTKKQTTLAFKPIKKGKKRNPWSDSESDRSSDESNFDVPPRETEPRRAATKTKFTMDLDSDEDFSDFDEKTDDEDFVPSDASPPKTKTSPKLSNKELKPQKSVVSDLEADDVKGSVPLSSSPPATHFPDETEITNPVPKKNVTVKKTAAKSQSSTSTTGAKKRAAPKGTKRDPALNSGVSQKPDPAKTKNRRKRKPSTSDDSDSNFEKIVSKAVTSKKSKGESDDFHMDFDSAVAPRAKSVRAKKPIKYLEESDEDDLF

COc1cc([C@@H]2c3cc4c(cc3[C@@H](NC(=O)CN3CCN(CCCN5CCN(CC(=O)N[C@@H]6c7cc8c(cc7[C@@H](c7cc(OC)c(O)c(OC)c7)[C@H]7C(=O)OC[C@@H]76)OCO8)CC5)CC3)[C@H]3COC(=O)[C@H]23)OCO4)cc(OC)c1O
growth at 10 µM (OVCAR-5): 102%
growth at 10 µM (SF-268): 69.6%
growth at 10 µM (NCI-H226): 86%
growth at 10 µM (MOLT-4): 10.9%
growth at 10 µM (RPMI-8226): 63.4%
Ratio IC50 (K562 [1]): 14.2
growth at 10 µM (NCI-H23): 84.2%
growth at 10 µM (HT-29): 89.5%
growth at 10 µM (MDA-MB-231): 93.9%
growth at 10 µM (T47D): 56.9%
growth at 10 µM (RXF 393): 90.2%
growth at 10 µM (U-251): 45.1%
IC50 (K562 [2]): 0.525 µM
growth at 10 µM (A498): 65%
growth at 10 µM (PC-3): 79.8%
growth at 10 µM (NCI-H322M): 104%
growth at 10 µM (SW-620): 54.9%
growth at 10 µM (NCI-H460): 24.3%
growth at 10 µM (CAKI-1): 97%
growth at 10 µM [3]: 95.2%
growth at 10 µM (DU-145): 83.5%
growth at 10 µM (Malme-3M): 68.1%
growth at 10 µM (ACHN): 92.5%
growth at 10 µM (HOP-62): 75.9%
growth at 10 µM (K562 [4]): 61.9%
IC50 [5]: 7.5 µM
growth at 10 µM (SNB-19): 59.3%
growth at 10 µM (UO-31): 93.1%
growth at 10 µM (SK-MEL-5): 77.6%
inhibition [6]: Active
growth at 10 µM (786-0): 95.9%
growth at 10 µM (KM12): 87.9%
growth at 10 µM [7]: 103%
growth at 10 µM (SF-539): 77.8%
growth at 10 µM (SK-MEL-2): 101%
growth at 10 µM (SK-OV-3): 96.7%
growth at 10 µM (OVCAR-8): 95.5%
growth at 10 µM (M14): 95.4%
growth at 10 µM (MCF7): 26%
growth at 10 µM (OVCAR-3): 98.2%
growth at 10 µM (A549): 47%
growth at 10 µM (HCT-15): 98.6%
growth at 10 µM (CCRF-CEM): 12.8%
growth at 10 µM (MDA-MB-468): 93.8%
growth at 10 µM (HOP-92): 65.7%
growth at 10 µM (MDA-MB-435): 88.6%
growth at 10 µM (SN12C): 57.8%
growth at 10 µM (SR): 15.2%
growth at 10 µM (BT-549): 69.6%
growth at 10 µM (COLO 205): 53.9%
growth at 10 µM (IGROV-1): 71.8%
growth at 10 µM (HL-60(TB)): 26.7%
growth at 10 µM (OVCAR-4): 95.6%
growth at 10 µM (SK-MEL-28): 85.9%
growth at 10 µM (UACC-257): 79.7%
growth at 10 µM (SNB-75): 66.8%
growth at 10 µM (TK-10): 88.7%
Effect on topoisomerase 2-alpha DNA cleavage (qualitative) [8]: Dose-dependent effect
growth at 10 µM (SF-295): 94.5%
growth at 10 µM (HCT-116): 64.6%
growth at 10 µM (UACC-62): 56.4%
growth at 10 µM (HCC 2998): 97.8%
